Biological target: Sodium channel protein type 2 subunit alpha (Homo sapiens) (UniProt Q99250)
Assay: Inhibition of human voltage-gated sodium channel 1.2 expressed in HEK293 cells at 100 nM by […]
Assay type: cell-based
Summary of the method: (§1)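 HEK293 cells stably expressing hNav1.2, grown in DMEM/F12 with 10% FBS and G418 at 37 °C. Whole-cell patch clamp at 20–22 °C with ≥75% series resistance compensation. Currents evoked by a 25 ms step from –60 to +10 mV every 15 s. Compound was diluted from DMSO stock into perfusion, ≤0.1% DMSO final, applied after a 3 min control until steady state. Reported as percent block, mean ± SEM.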

Sodium channel protein type 2 subunit alpha (Homo sapiens), sequence (Q99250 whole entry, looked up): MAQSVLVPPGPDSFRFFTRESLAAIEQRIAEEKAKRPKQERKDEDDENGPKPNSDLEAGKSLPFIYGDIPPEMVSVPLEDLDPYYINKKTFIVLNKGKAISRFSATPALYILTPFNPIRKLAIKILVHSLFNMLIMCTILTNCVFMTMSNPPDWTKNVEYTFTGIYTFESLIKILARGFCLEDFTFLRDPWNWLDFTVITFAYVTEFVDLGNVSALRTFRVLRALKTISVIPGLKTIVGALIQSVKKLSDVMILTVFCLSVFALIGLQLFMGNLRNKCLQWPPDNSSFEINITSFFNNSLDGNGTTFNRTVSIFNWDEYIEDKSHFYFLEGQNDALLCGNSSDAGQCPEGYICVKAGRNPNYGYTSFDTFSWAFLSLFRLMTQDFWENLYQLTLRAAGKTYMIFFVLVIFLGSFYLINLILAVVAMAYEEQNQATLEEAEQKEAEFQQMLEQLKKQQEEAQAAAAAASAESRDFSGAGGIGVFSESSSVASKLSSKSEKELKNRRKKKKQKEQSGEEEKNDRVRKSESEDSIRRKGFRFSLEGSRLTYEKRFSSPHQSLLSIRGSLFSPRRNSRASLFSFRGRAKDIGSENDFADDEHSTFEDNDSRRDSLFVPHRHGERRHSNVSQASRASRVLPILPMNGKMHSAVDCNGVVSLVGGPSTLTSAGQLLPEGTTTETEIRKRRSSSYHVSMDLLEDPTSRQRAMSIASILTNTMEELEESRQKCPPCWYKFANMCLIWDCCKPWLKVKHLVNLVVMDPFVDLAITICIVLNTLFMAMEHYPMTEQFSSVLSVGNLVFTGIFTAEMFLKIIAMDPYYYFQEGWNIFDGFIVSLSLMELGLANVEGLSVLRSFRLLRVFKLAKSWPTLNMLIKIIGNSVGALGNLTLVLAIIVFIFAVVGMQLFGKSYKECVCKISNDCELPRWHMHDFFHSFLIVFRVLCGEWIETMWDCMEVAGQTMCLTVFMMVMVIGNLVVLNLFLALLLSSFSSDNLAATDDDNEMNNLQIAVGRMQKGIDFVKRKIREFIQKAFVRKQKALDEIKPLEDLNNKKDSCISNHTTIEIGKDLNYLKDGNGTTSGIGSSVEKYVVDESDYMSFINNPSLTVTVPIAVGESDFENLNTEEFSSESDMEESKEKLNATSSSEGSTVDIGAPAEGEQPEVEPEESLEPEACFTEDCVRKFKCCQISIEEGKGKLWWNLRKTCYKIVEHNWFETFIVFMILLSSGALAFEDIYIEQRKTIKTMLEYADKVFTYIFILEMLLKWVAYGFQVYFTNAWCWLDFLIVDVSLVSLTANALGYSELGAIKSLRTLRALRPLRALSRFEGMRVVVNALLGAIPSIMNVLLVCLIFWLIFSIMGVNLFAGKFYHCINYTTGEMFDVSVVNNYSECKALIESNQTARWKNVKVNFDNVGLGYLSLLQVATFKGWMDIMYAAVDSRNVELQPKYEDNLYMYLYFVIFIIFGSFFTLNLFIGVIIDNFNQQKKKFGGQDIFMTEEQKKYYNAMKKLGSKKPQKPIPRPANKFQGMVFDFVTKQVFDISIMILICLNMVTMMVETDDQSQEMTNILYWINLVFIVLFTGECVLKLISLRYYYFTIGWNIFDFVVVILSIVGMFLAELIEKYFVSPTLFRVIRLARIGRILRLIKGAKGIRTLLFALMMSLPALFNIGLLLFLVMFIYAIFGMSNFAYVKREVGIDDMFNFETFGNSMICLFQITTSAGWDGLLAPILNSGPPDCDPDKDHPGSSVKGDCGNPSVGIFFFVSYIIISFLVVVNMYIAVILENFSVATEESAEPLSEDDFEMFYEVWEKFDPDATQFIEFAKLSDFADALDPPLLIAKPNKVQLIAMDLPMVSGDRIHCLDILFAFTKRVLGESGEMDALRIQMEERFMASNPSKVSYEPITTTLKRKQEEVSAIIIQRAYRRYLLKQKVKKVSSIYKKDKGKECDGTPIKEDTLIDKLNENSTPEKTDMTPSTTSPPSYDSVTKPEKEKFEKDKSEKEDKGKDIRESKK

First: CCCCCCC[C@@H](C/C=C/CCC(=O)NCCc1ccccc1)OC
Second: CCCCCCCC(C/C=C/CCC(=O)NCCc1ccccc1)OC (racemic)
The inhibition of the first is higher: 15.5% for the first, < 10% for the second.

First: CCCCCCC[C@H](C/C=C/CCC(=O)NCCc1c[nH]c2ccccc12)OC
Second: CCCCCCCC(C/C=C/CCC(=O)NCCc1c[nH]c2ccccc12)OC (racemic)
The inhibition of the first is higher: 28.8% for the first, 24.3% for the second.

First: CCCCCCC[C@@H](C/C=C/CCC(=O)NCCc1c[nH]c2ccccc12)OC
Second: CCCCCCC[C@H](C/C=C/CCC(=O)NCCc1ccccc1)OC
The inhibition of the first is higher: 17.2% for the first, < 10% for the second.

Biological target: Sodium channel protein type 2 subunit alpha (Homo sapiens) (UniProt Q99250)
Assay: Inhibition of human voltage-gated sodium channel 1.2 expressed in human HEK293 cells at 10 uM by […]
Assay type: cell-based
Summary of the method: as §1

Going from `CCCCCCC[C@@H](C/C=C/CCC(=O)NCCc1ccccc1)OC` to `CCCCCCCC(C/C=C/CCC(=O)NCCc1ccccc1)OC` (racemic), the inhibition falls from 94.4% to 90.2%.

`CCCCCCCC(C/C=C/CCC(=O)NCCc1c[nH]c2ccccc12)OC` (racemic) and `CCCCCCC[C@@H](C/C=C/CCC(=O)NCCc1c[nH]c2ccccc12)OC` are the same in inhibition: 100% for the first, 100% for the second.

For `O=C1NC(=O)C(c2ccccc2)(c2ccccc2)N1`, the inhibition was 10%.

Biological target: Sodium channel protein type 2 subunit alpha (Homo sapiens) (UniProt Q99250)
Assay: Inhibition of human voltage-gated sodium channel 1.2 expressed in HEK293 cells at 1 uM by […]
Assay type: cell-based
Summary of the method: as §1

Compared with `CCCCCCC[C@@H](C/C=C/CCC(=O)NCCc1ccccc1)OC`, `CCCCCCCC(C/C=C/CCC(=O)NCCc1ccccc1)OC` (racemic) is lower in inhibition: 74.4% for the first, 49.7% for the second.

First: CCCCCCC[C@H](C/C=C/CCC(=O)NCCc1c[nH]c2ccccc12)OC
Second: CCCCCCCC(C/C=C/CCC(=O)NCCc1c[nH]c2ccccc12)OC (racemic)
The inhibition of the first is lower: 80.7% for the first, 88.4% for the second.

First: CCCCCCC[C@@H](C/C=C/CCC(=O)NCCc1c[nH]c2ccccc12)OC
Second: CCCCCCC[C@H](C/C=C/CCC(=O)NCCc1ccccc1)OC
The inhibition of the first is higher: 87.8% for the first, 58.7% for the second.

With `O=C1NC(=O)C(c2ccccc2)(c2ccccc2)N1` the inhibition was < 10%.

Species: Rattus norvegicus
Assay: Displacement of [3H]batrachotoxin from neurotoxin site 2 of voltage-gated sodium channel in rat forebrain tissue at 10 uM after 60 mins
Summary of the method: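 Rat forebrain membranes (10 mg tissue/well) incubated with [3H]-BTX (30–60 Ci/mmol) in 50 mM HEPES pH 7.4 with 130 mM choline chloride, 37 °C, 60 min; test at 10 μM. Stopped by rapid vacuum filtration onto glass fiber filters; bound radioactivity counted against control and expressed as percent displacement. Aconitine (1 μM) positive control.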

Going from `CCCCCCC[C@@H](C/C=C/CCC(=O)NCCc1ccccc1)OC` to `CCCCCCCC(C/C=C/CCC(=O)NCCc1ccccc1)OC` (racemic), the Activity falls from 15.9% to 15.7%.

Compared with `CCCCCCC[C@H](C/C=C/CCC(=O)NCCc1c[nH]c2ccccc12)OC`, `CCCCCCCC(C/C=C/CCC(=O)NCCc1c[nH]c2ccccc12)OC` (racemic) is higher in Activity: 20.3% for the first, 36% for the second.

Going from `CCCCCCC[C@@H](C/C=C/CCC(=O)O)OC` to `CCCCCCC[C@H](C/C=C/CCC(=O)O)OC`, the Activity rises from 7.77% to 11.9%.

First: CCCCCCC[C@@H](C/C=C/CCC(=O)NCCc1c[nH]c2ccccc12)OC
Second: CCCCCCC[C@H](C/C=C/CCC(=O)NCCc1ccccc1)OC
The Activity of the first is higher: 29% for the first, 13.8% for the second.

Compared with `O=C1NC(=O)C(c2ccccc2)(c2ccccc2)N1`, `CCCCCCCC(C/C=C/CCC(=O)O)OC` (racemic) is lower in Activity: 19.8% for the first, 7.35% for the second.
